Experimental data of several laboratories.
Compare with care: the assays were run in different laboratories.
Effect on: metabolic stability
Host: human
Sample: liver microsomes

O=c1c2cccc(Oc3ccc(OC(F)(F)F)cc3)c2[nH]c2cc(Cl)cc(F)c12
microsomal CLint (1 µM; pH 7.4): 6.75 µL/min/mg

C[C@H]1[C@@H](C(=O)NCc2nc(-c3ccc(C#N)cc3)cs2)CCCN1C(=O)[C@H]1CCO1
microsomal CLint (0.5 µM): 131 µL/min/mg

C#C[C@]1(OC(C)=O)CC[C@H]2[C@@H]3CCC4=CC(=NO)CC[C@@H]4[C@H]3CC[C@@]21CC (mixture of isomers)
microsomal CLint: 70.1 µL/min/mg

COCC(=O)N1CCC[C@H](C(=O)NCc2nc(-c3ccccc3)cs2)C1
microsomal CLint (0.5 µM): < 7 µL/min/mg

O=c1c2c(F)cc(Cl)cc2[nH]c2cccc(Oc3ccc(OC(F)(F)F)cc3)c12
microsomal CLint (1 µM; pH 7.4): 5.86 µL/min/mg

COc1cc(NC(=O)Cn2ccc3ccc(-c4cnn(C)c4)cc32)cc(OC)c1OC
microsomal CLint: 62 µL/min/mg

O=c1c2ccc(Oc3ccc(OC(F)(F)F)cc3)cc2[nH]c2ccc(F)c(Cl)c12
microsomal CLint (1 µM; pH 7.4): 7.54 µL/min/mg

CC1(C)NC(=O)N(c2ccc(F)c(S(C)(=O)=O)c2)C1=O
microsomal CLint: < 7 µL/min/mg

O=C(NCc1nc(-c2ccccc2)cs1)[C@H]1CCCN(C(=O)[C@@H]2CCCO2)C1
microsomal CLint (0.5 µM): 36 µL/min/mg

Cc1cc2c(C(=O)O)cccc2n1-c1nc2c(c(NCc3ccccc3)n1)CCCN2
microsomal CLint (1 µM; pH 7.4): 9.07 µL/min/mg

CCONC(=O)N1CCC[C@H](C(=O)NCc2nc(-c3ccccc3)cs2)C1
microsomal CLint (0.5 µM): 10 µL/min/mg

O=C1c2ccccc2C(=O)N1CCCN1CCN(C(c2ccc(F)cc2)c2ccc(F)cc2)CC1
microsomal CLint (100 ng/mL): 39 µL/min/mg

Cc1ccc(-c2csc(CNC(=O)[C@H]3CCCN(C(=O)[C@H]4CCC(C)(C)O4)[C@H]3C)n2)cn1
microsomal CLint (0.5 µM): 155 µL/min/mg

CN(C)CCOc1ccc2c(=O)c3c([nH]c2c1)CCCC3
microsomal CLint (1 µM; pH 7.4): 8.08 µL/min/mg

CC1(C(F)(F)F)NC(=O)N(c2ccc(F)c(C(F)(F)F)c2)C1=O (stereo not drawn)
microsomal CLint: < 7 µL/min/mg

O=c1c2c([nH]c3cc(Nc4ccc(OC(F)(F)F)cc4)ccc13)CCCC2
microsomal CLint (1 µM; pH 7.4): 67 µL/min/mg

O=C(O)Cc1ccccc1Nc1c(Cl)cccc1Cl
microsomal CLint (2 µM; pH 7.4): 201 µL/min/mg

Cc1ccc(N(C)c2ccc(NC(=O)CN(C)c3ccccc3N3CCCC3=O)cn2)cc1
microsomal CLint: 216 µL/min/mg

CC(C)(N)COCC(=O)N1CCC[C@H](C(=O)NCc2nc(-c3ccc(C(F)(F)F)cc3)cs2)C1
microsomal CLint (0.5 µM): < 3 µL/min/mg

Cc1ccc(Oc2ccc(NC(=O)COc3ccccc3N3CCCC3=O)cc2)cc1
microsomal CLint: 132 µL/min/mg

O=c1c2ccc(OC3CCNCC3)cc2[nH]c2cc(F)cc(Cl)c12
microsomal CLint (1 µM; pH 7.4): 13.9 µL/min/mg
